# Source: PubChem BioAssay (Columbia University Molecular Screening Center)
# Only a selection was taken, and hits are over-represented in it overall.
# Insulin prom act: activators of insulin promoter-driven GFP, primary screen, imaging, TRM-6 cells (human fetal islet line), eGFP reporter, cell count; hit rate 0.81% among 130,000; AID 1296, 2008; activation, % at 2 µM; plate-scaled: unstimulated 0, stimulated control 100;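 active = activation at 2 µM above a set limit, confirmed on inspection of the cell images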;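 also: share of cells whose green reporter signal exceeds an intensity cutoff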
#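 Material: TRM-6 insulin promoter–eGFP reporter cells. Buffer or medium: Low-glucose (5.5 mM) medium with tamoxifen. Probe or stimulus: tamoxifen at 0.75 µM added at seeding for reporter induction. Times: tamoxifen pre-incubation 15 h overnight, then compound exposure 48 h at 37 °C. Detection: high-content imaging of fixed cells with Hoechst nuclear stain.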
# Numbers stand for hits; – = inactive.
SMILES,Insulin prom act
COc1ccc(N/C(=C(/C(Cl)=C(Cl)Cl)[N+](=O)[O-])n2nnc3ccccc32)cc1OC,–
O=C(NC1CCCc2ccccc21)C1CCN(S(=O)(=O)c2cnc[nH]2)CC1 (centres undefined),–
Cc1ccc(C(=O)COC(=O)c2c(C)cc(=O)oc2C)cc1[N+](=O)[O-],–
S=C(Nc1ccc2cn[nH]c2c1)Nc1ccccc1Cl,–
CS(=O)(=O)N(CC(N)=O)c1ccc(F)c(Cl)c1,–
Cc1onc(-c2c(F)cccc2Cl)c1C(=O)OCn1nnc2ccccc2c1=O,–
Cc1c(NC(=O)CN2CCCc3ccccc32)c(=O)n(-c2ccccc2)n1C,–
Cn1c(N)c(C(=O)COC(=O)c2ccc(Cl)nc2)c(=O)n(C)c1=O,–
N#Cc1c(NC(=O)c2cccnc2)sc2c1CCC2,–
COc1cc(C2C(C(=O)c3ccc(C)o3)=C(O)C(=O)N2c2cc(C)on2)cc(Br)c1O (centres undefined),–
COCCCNC(CC(=O)Nc1ccccc1C(=O)OC)C(=O)O (centres undefined),–
Cc1ccc(NC(=O)CCSc2ccccn2)cc1,–
Cc1cc(Nc2ccccc2C(=O)O)nc2nc3ccccc3c(=O)n12,146
O=C(NC1CCCc2ccccc21)C1CCN(S(=O)(=O)c2ccccc2F)CC1 (centres undefined),–
Cc1ccc2c(c1)N1C(=O)c3ccccc3C1C1=C(CC(C)(C)CC1=O)N2 (centres undefined),–
CCc1cccc(C)c1NC(=O)CSc1nnc(CCCOc2ccc(Cl)cc2Cl)n1C,–
O=C(Cn1nc(C(F)(F)F)c2c1CCC2)Nc1ccccc1C(F)(F)F,600
Cc1nc(N)nc(N)c1/C=C/C(C)(C)c1ccc(Cl)cc1,–
O=C(c1cc(Sc2cccc(Cl)c2)nc2ccccc12)N1CCN(c2ccccn2)CC1,–
CCOC(=O)c1c(NC(=O)C2CCN(S(=O)(=O)c3cccs3)CC2)sc(C)c1C,454.3
S=c1[nH]nc(COc2ccc(Cl)cc2)n1C1CCCCC1,437
CCOC(=O)CSc1nc2ccccc2c(=O)n1CCN1CCOCC1,–
